In ChEMBL document CHEMBL1811853, “Design and evaluation of 3-aminopyrazolopyridinone kinase inhibitors inspired by the natural product indirubin” (Bioorg Med Chem, 2011):
Converted amounts (≈) assume the structure as drawn.

Legend:
[1] = biological target: RAC-beta serine/threonine-protein kinase (Homo sapiens) (UniProt P31751); assay: Inhibition of AKT2 at 30 uM by microfluidic mobility shift assay
In short: (§1)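 Single-concentration screen, singlicate, 30 uM final (diluted from 1 mM DMSO solutions), fluorescently tagged peptide substrate appropriate to each kinase, ATP at apparent Km for each protein. Phosphorylated and unphosphorylated peptides separated electrophoretically; conversion is the phosphorylated peak area over the sum of both peaks. No-inhibitor and no-ATP controls; H89 reference on each plate.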

[2] = biological target: Insulin receptor (Homo sapiens) (UniProt P06213); assay: Inhibition of INSR at 30 uM by microfluidic mobility shift assay; in short: as §1
[3] = biological target: Ribosomal protein S6 kinase alpha-5 (Homo sapiens) (UniProt O75582); assay: Inhibition of MSK1 at 30 uM by microfluidic mobility shift assay; in short: as §1
[4] = biological target: T1, Aurora kinase A (Homo sapiens) (UniProt O14965); assay: Inhibition of AurA at 30 uM by microfluidic mobility shift assay; in short: as §1
T1 sequence (whole entry): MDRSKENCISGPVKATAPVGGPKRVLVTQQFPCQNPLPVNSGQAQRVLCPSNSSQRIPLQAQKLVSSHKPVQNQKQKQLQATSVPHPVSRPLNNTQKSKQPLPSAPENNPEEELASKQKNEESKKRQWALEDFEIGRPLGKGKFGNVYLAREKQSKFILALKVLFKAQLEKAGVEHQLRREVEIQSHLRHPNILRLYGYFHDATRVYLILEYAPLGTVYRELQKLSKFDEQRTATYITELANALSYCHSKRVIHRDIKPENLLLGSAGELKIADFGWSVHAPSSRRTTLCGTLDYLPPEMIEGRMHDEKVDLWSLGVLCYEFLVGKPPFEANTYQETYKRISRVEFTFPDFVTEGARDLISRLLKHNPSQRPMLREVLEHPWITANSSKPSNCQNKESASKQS

[5] = biological target: T2, Tyrosine-protein kinase Lyn (Homo sapiens, UniProt P07948); assay: Inhibition of LYN by microfluidic mobility shift assay
In short: (§2)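 IC50 determined in the mobility shift format: a fluorescently tagged peptide substrate appropriate to each kinase, ATP at its apparent Km for each protein, and electrophoretic separation of phospho and unphosphorylated peptide. Percent conversion is the ratio of the phosphopeptide peak area to the total peak area. Controls were no inhibitor and no ATP.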

[6] = biological target: Mitogen-activated protein kinase 1 (Homo sapiens) (UniProt P28482); assay: Inhibition of ERK2 at 30 uM by microfluidic mobility shift assay; in short: as §1
[7] = biological target: RAC-alpha serine/threonine-protein kinase (Homo sapiens) (UniProt P31749); assay: Inhibition of AKT1 at 30 uM by microfluidic mobility shift assay; in short: as §1
[8] = biological target: T3, Tyrosine-protein kinase ABL1 (Homo sapiens, UniProt P00519); assay: Inhibition of ABL at 30 uM by microfluidic mobility shift assay; in short: as §1
[9] = biological target: T4, Mitogen-activated protein kinase 14 (Homo sapiens, UniProt Q16539); assay: Inhibition of p38alpha at 30 uM by microfluidic mobility shift assay; in short: as §1
[10] = biological target: Serine/threonine-protein kinase Chk2 (Homo sapiens, UniProt O96017); assay: Inhibition of CHK2 at 30 uM by microfluidic mobility shift assay; in short: as §1
[11] = biological target: T5, Tyrosine-protein kinase Lck (Homo sapiens, UniProt P06239); assay: Inhibition of LCK by microfluidic mobility shift assay; in short: as §2
[12] = biological target: T2, Tyrosine-protein kinase Lyn; assay: Inhibition of LYN at 30 uM by microfluidic mobility shift assay; in short: as §1
Target sequence in this assay (P07948 2-512 limits assumed): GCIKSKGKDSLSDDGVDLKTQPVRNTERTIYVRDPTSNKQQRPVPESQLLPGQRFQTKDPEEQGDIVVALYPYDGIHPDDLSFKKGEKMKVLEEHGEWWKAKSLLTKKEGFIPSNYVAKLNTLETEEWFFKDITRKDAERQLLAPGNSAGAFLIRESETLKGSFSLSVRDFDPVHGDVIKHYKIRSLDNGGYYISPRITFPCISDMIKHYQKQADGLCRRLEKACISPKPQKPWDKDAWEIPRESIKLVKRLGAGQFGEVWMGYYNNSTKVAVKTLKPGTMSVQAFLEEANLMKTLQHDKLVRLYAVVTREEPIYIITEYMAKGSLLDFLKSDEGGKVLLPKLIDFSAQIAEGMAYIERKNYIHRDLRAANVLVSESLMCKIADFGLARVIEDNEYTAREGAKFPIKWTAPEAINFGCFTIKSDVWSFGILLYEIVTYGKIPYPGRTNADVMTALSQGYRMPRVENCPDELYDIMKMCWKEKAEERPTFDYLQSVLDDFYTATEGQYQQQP

[13] = biological target: T4, Mitogen-activated protein kinase 14; assay: Inhibition of p38alpha by microfluidic mobility shift assay; in short: as §2
[14] = Inhibition of PKA at 30 uM by microfluidic mobility shift assay; in short: as §1
[15] = biological target: T6, MAP kinase-activated protein kinase 5 (Homo sapiens) (UniProt Q8IW41); assay: Inhibition of PRAK1 at 30 uM by microfluidic mobility shift assay; in short: as §1
T6 sequence (whole entry): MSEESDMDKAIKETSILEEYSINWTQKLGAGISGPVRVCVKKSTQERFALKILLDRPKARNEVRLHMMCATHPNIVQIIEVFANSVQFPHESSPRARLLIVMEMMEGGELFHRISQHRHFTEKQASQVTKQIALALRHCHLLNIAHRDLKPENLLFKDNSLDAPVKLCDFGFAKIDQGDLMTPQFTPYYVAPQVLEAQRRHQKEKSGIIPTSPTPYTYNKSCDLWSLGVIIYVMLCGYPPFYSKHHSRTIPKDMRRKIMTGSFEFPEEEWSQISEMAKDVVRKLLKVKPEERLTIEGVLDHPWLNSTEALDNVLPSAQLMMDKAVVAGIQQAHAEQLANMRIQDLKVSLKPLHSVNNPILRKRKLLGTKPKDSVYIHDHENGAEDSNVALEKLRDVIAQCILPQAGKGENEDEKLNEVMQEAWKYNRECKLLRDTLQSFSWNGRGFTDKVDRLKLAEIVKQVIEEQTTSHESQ

[16] = biological target: T7, Proto-oncogene tyrosine-protein kinase Src (Homo sapiens, UniProt P12931); assay: Inhibition of SRC at 30 uM by microfluidic mobility shift assay; in short: as §1
[17] = biological target: Glycogen synthase kinase-3 beta (Homo sapiens) (UniProt P49841); assay: Inhibition of GSK3B at 30 uM by microfluidic mobility shift assay; in short: as §1
[18] = tested on: MCF7; assay: Growth inhibition of human MCF7 cells at 0.039 uM; format: functional; details: read-out: GI
[19] = biological target: T8, Tyrosine-protein kinase Fyn (Homo sapiens, UniProt P06241); assay: Inhibition of FYN at 30 uM by microfluidic mobility shift assay; in short: as §1
Target sequence in this assay (P06241 2-537 limits assumed): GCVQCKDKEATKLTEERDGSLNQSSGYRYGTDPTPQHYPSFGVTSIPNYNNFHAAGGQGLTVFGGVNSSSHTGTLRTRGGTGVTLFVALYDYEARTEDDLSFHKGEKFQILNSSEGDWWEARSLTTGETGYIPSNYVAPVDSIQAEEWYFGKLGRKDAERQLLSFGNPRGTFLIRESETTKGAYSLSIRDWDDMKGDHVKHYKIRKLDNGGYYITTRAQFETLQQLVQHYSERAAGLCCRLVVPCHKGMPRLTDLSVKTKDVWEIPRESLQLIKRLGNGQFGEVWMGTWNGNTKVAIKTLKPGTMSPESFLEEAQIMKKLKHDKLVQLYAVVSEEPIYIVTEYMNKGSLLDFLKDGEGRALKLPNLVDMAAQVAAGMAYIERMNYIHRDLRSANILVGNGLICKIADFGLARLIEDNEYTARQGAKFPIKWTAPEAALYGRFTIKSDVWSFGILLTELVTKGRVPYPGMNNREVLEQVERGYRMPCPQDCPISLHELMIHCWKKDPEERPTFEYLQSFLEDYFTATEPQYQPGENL

[20] = biological target: T9, Serine/threonine-protein kinase D2 (Homo sapiens) (UniProt Q9BZL6); assay: Inhibition of PKD2 at 30 uM by microfluidic mobility shift assay; in short: as §1
T9 sequence (whole entry): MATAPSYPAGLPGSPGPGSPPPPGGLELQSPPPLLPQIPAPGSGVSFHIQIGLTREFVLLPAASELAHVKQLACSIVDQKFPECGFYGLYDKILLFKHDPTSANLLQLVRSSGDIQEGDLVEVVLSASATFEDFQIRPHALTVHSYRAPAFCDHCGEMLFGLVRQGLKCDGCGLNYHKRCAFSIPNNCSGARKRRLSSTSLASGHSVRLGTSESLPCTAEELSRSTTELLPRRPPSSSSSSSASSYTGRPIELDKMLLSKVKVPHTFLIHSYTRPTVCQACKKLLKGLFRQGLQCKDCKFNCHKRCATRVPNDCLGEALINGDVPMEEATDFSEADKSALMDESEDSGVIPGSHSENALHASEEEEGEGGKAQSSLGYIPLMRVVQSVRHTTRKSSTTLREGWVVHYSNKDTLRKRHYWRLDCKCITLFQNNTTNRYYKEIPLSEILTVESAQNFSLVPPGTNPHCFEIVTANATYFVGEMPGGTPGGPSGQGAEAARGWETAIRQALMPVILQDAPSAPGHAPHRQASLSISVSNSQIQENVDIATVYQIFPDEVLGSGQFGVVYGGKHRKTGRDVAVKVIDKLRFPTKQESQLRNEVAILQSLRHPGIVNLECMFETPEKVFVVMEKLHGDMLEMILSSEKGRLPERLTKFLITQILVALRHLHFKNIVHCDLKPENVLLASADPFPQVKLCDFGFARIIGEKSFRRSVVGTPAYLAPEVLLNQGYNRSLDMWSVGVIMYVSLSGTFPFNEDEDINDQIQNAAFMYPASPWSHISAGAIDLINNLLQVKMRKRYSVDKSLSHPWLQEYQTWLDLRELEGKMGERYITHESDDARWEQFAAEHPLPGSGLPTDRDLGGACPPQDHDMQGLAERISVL

[21] = biological target: T5, Tyrosine-protein kinase Lck; assay: Inhibition of LCK at 30 uM by microfluidic mobility shift assay; in short: as §1
Target sequence in this assay (P06239 2-509 limits assumed): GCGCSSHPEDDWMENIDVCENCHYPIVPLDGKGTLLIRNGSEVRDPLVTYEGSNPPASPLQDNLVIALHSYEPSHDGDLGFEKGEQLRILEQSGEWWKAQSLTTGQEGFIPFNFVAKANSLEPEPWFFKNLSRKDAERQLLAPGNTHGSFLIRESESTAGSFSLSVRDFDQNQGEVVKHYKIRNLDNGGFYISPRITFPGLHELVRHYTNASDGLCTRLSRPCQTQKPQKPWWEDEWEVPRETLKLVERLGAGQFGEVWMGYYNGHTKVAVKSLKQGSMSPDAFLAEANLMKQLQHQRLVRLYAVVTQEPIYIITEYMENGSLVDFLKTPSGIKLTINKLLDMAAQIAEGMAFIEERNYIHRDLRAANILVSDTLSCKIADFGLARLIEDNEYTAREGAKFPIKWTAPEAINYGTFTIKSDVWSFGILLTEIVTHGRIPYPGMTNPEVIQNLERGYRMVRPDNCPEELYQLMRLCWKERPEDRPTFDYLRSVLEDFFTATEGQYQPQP

[22] = biological target: MAP kinase-activated protein kinase 2 (Homo sapiens, UniProt P49137); assay: Inhibition of MAPKAPK2 at 30 uM by microfluidic mobility shift assay; in short: as §1
[23] = biological target: T3, Tyrosine-protein kinase ABL1; assay: Inhibition of ABL by microfluidic mobility shift assay; in short: as §2
[24] = biological target: Mitogen-activated protein kinase 3 (Homo sapiens) (UniProt P27361); assay: Inhibition of ERK1 at 30 uM by microfluidic mobility shift assay; in short: as §1
[25] = biological target: T8, Tyrosine-protein kinase Fyn; assay: Inhibition of FYN by microfluidic mobility shift assay; in short: as §2
[26] = Aqueous solubility of the compound by HPLC analysis; format: physicochemical; details: water
In short: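 Solubility determined by HPLC measurement of the concentration in saturated aqueous solutions of the compounds.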

[27] = biological target: Ribosomal protein S6 kinase alpha-1 (Homo sapiens) (UniProt Q15418); assay: Inhibition of RSK1 at 30 uM by microfluidic mobility shift assay; in short: as §1
[28] = biological target: T7, Proto-oncogene tyrosine-protein kinase Src; assay: Inhibition of SRC by microfluidic mobility shift assay; in short: as §2
[29] = biological target: T10, Protein kinase C zeta type (Homo sapiens) (UniProt Q05513); assay: Inhibition of PKCz at 30 uM by microfluidic mobility shift assay; in short: as §1
T10 sequence (whole entry): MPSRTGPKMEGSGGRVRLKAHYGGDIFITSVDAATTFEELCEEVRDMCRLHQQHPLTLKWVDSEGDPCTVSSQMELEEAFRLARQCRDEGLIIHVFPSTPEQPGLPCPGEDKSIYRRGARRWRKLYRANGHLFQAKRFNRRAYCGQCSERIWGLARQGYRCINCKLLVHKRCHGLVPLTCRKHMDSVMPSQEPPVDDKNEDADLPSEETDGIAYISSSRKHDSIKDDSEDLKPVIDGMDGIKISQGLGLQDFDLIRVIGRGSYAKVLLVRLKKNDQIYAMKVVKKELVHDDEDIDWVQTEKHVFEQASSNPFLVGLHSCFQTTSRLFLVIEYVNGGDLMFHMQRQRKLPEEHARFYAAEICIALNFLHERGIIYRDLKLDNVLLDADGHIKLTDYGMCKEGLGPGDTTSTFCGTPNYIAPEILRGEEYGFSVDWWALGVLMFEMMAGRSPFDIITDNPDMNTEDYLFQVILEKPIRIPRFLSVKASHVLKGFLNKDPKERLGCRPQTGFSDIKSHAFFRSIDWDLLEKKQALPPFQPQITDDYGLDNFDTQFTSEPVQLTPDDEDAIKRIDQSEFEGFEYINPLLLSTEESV

[30] = biological target: T11, Serine/threonine-protein kinase Chk1 (Homo sapiens) (UniProt O14757); assay: Inhibition of CHK1 at 30 uM by microfluidic mobility shift assay; in short: as §1
T11 sequence (whole entry): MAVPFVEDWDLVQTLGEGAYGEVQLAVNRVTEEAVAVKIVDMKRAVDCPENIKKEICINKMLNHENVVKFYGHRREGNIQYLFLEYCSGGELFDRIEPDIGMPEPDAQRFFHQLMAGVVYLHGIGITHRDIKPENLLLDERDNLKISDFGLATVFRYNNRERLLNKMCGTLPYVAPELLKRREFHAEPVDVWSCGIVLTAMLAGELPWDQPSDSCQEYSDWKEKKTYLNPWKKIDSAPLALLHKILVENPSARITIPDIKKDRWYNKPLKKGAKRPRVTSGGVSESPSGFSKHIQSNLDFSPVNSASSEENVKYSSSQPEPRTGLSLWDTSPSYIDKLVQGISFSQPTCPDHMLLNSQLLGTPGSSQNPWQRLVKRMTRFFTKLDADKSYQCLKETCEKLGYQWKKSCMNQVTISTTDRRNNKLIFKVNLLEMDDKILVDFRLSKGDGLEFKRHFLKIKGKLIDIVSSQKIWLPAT

Chain of MAP kinase-activated protein kinase 2 (P49137 whole entry, looked up): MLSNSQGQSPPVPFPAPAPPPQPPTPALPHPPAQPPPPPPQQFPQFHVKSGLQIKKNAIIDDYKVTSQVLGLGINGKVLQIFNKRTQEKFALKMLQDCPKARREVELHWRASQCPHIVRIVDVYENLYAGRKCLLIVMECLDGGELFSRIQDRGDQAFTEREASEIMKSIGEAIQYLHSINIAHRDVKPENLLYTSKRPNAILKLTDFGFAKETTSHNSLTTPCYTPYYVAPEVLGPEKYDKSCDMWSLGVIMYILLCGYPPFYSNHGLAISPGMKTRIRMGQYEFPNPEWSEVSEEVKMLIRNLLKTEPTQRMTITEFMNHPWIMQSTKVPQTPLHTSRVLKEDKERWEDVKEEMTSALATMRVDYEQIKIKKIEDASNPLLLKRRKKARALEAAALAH
T7 sequence (P12931 2-536 limits assumed): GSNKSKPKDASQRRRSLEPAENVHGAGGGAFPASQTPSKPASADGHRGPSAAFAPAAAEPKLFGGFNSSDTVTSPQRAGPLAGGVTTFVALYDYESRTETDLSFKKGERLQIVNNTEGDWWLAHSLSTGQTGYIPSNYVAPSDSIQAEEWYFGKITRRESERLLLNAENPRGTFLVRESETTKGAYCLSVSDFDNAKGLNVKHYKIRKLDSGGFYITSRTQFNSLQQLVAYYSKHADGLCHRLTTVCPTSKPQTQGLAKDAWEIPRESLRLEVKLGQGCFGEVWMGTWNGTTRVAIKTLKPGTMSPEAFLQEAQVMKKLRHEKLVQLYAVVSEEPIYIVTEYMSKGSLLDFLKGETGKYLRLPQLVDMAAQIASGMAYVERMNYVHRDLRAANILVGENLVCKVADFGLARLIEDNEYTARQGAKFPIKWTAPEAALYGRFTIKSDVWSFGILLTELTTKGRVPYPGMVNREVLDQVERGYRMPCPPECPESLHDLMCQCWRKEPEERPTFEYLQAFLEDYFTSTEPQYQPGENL
Chain of Mitogen-activated protein kinase 3 (Homo sapiens) (P27361 whole entry): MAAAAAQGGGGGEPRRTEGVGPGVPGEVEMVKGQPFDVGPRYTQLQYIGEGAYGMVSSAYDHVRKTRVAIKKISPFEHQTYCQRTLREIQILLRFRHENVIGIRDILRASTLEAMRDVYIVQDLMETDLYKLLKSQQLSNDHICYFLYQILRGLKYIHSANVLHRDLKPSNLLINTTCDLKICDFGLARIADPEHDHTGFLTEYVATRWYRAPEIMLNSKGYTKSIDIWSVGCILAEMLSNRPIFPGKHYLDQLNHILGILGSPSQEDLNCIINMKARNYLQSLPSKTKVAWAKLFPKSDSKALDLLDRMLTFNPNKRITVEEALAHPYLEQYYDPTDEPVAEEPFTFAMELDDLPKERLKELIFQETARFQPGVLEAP
T3 sequence (P00519 whole entry): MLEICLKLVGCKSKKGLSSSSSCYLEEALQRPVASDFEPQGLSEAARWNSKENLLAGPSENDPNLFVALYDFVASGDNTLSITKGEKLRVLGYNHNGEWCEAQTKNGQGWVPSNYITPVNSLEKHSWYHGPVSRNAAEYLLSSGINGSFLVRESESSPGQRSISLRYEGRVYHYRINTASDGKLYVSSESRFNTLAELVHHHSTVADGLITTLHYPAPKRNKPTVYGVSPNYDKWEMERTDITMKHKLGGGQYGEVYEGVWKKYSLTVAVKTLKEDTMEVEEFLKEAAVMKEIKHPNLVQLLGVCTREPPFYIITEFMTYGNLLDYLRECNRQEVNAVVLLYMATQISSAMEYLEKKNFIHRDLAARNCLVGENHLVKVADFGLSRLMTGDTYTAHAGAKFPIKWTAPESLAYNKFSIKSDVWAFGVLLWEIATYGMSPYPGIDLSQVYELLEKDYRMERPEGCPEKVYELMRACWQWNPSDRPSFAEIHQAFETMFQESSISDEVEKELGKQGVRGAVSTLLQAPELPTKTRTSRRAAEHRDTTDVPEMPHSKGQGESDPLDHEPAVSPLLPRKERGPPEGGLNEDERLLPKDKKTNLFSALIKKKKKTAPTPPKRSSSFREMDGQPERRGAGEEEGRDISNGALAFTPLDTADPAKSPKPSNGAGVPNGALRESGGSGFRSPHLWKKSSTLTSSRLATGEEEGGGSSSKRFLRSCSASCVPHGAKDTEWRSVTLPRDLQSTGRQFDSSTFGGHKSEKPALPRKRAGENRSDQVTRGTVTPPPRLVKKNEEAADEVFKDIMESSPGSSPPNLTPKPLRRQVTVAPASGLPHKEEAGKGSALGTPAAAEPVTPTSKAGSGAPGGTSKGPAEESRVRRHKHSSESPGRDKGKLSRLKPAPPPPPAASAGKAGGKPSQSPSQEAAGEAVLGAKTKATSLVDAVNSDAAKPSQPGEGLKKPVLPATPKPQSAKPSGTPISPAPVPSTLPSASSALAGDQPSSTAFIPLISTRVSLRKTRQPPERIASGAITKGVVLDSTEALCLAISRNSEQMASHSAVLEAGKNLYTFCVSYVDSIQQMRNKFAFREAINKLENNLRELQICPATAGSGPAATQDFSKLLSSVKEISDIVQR
Chain of Mitogen-activated protein kinase 1 (Homo sapiens) (P28482 whole entry): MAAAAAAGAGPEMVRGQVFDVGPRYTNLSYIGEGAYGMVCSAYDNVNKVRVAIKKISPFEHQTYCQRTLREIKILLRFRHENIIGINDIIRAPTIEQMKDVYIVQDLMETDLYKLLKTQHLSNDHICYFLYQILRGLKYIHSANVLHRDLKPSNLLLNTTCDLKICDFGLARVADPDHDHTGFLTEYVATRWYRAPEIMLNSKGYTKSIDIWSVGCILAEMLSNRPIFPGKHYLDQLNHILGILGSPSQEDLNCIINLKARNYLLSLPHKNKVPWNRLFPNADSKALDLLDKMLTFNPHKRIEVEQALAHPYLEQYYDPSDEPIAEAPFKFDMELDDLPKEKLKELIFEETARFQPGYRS
Chain of Serine/threonine-protein kinase Chk2 (O96017 whole entry): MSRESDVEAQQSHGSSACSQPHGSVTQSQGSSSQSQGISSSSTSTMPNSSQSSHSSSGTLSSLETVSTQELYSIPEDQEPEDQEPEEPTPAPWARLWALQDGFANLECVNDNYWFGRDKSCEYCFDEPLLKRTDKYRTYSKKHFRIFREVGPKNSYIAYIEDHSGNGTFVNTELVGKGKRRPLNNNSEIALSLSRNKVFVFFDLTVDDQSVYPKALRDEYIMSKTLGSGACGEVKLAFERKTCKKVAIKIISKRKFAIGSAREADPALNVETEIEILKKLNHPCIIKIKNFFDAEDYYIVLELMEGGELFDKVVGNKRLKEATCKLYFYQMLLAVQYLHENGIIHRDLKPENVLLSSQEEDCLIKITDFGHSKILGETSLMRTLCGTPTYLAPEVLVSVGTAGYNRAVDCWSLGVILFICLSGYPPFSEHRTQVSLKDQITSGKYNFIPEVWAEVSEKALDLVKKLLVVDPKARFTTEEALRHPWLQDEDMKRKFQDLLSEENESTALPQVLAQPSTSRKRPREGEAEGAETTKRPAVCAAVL

Row | inhibition [1] [%] | inhibition [2] [%] | inhibition [3] [%] | inhibition [4] [%] | inhibition [6] [%] | inhibition [7] [%] | inhibition [8] [%] | inhibition [9] [%] | inhibition [10] [%] | inhibition [12] [%] | inhibition [14] [%] | inhibition [15] [%] | inhibition [16] [%] | inhibition [17] [%] | inhibition [19] [%] | inhibition [20] [%] | inhibition [21] [%] | inhibition [22] [%] | inhibition [24] [%] | solubility [26] [µg/mL] | SMILES | other results
1 | -1 | 2 | 13 | 61 | 12 | -2 | 96 | 79 | -8 | 96 | -10 | 22 | 98 | 29 | 96 | 23 | 90 | 2 | 20 | < 1 | Nc1c2c(=O)[nH]c(-c3ccccc3)cc2nn1-c1ccccc1 | IC50 [5]: 1400 nM; IC50 [11]: 4800 nM; IC50 [13]: 8700 nM; inhibition of growth at 0.039 µM [18]: 35%; IC50 [23]: 1500 nM; IC50 [25]: 1300 nM; inhibition [27]: 38%; IC50 [28]: 870 nM
2 | 4 | 10 | 2 | 4 | 8 | -8 | 42 | 78 | -1 | 71 | – | 6 | 71 | 16 | 62 | -3 | 73 | 9 | 14 | 7 (≈ 22.1 µM) | Cc1[nH]c(=O)c2c(N)n(-c3ccccc3)nc2c1-c1ccccc1 | inhibition [29]: 26%; inhibition [27]: -2%
3 | 6 | 9 | 4 | 33 | 4 | 4 | 10 | 0 | 5 | 7 | 1 | 5 | 7 | 17 | 8 | 5 | 11 | 7 | 9 | 259 (≈ 1150 µM) | Cn1nc(N)c2cnc(-c3ccccc3)cc21 | inhibition [30]: 1%; inhibition [27]: 2%
4 | 1 | 4 | 4 | 6 | 7 | 5 | 20 | 26 | -4 | 9 | -8 | 5 | 26 | 9 | 22 | -1 | 24 | -4 | 7 | 69 (≈ 287 µM) | Cc1cc2nn(-c3ccccc3)c(N)c2c(=O)[nH]1 | inhibition [30]: -9%
